# Assays:
# Type in all cases: functional
# [1] = Growth inhibition of human EKVX cells at 10 uM after 48 hrs by SRB assay; conditions: read-out: GI
# Outline: (§1)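 NCI-60 primary one-dose screen run at the US NCI, with human tumour lines from nine cancer types. Compound added once at 10^-5 M, followed by 48 h incubation. End point was sulforhodamine B protein staining read spectrophotometrically. Result given as percent growth of treated cells against untreated controls, reported as % growth inhibition.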
# T47D = assay: Growth inhibition of human T47D cells at 10 uM after 48 hrs by SRB assay; conditions: read-out: GI; outline: as §1
# IGROV-1 = assay: Growth inhibition of human IGROV1 cells at 10 uM after 48 hrs by SRB assay; conditions: IGROV-1, 48 h, read-out: GI; outline: as §1
# SR = assay: Growth inhibition of human SR cells at 10 uM after 48 hrs by SRB assay; conditions: read-out: GI; outline: as §1
# [2] = Growth inhibition of human RXF393 cells at 10 uM after 48 hrs by SRB assay; conditions: RXF 393, 48 h, read-out: GI; outline: as §1
# HL-60(TB) = assay: Growth inhibition of human HL-60(TB) cells at 10 uM after 48 hrs by SRB assay; conditions: HL-60, 48 h, read-out: GI
# Outline: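 NCI 60-cell-line primary screen: compound added at single concentration 10^-5 M, cultures incubated 48 h; end point by sulforhodamine B protein staining read spectrophotometrically; result given as growth percentage of treated versus untreated control cells, reported as % growth inhibition.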
# [3] = Growth inhibition of human HCT15 cells at 10 uM after 48 hrs by SRB assay; conditions: HCT-15, 48 h, read-out: GI; outline: as §1
# [4] = Growth inhibition of human SF539 cells at 10 uM after 48 hrs by SRB assay; conditions: SF-539, 48 h, read-out: GI; outline: as §1
# SW-620 = assay: Growth inhibition of human SW620 cells at 10 uM after 48 hrs by SRB assay; conditions: SW-620, 48 h, read-out: GI; outline: as §1
# [5] = Growth inhibition of human HOP92 cells at 10 uM after 48 hrs by SRB assay; conditions: HOP-92, 48 h, read-out: GI; outline: as §1
# [6] = Growth inhibition of human Hs578T cells at 10 uM after 48 hrs by SRB assay; conditions: Hs-578T, read-out: GI; outline: as §1
# SF-268 = assay: Growth inhibition of human SF268 cells at 10 uM after 48 hrs by SRB assay; conditions: SF-268, 48 h, read-out: GI; outline: as §1
# TK-10 = assay: Growth inhibition of human TK10 cells at 10 uM after 48 hrs by SRB assay; conditions: TK-10, 48 h, read-out: GI; outline: as §1
# K562 = assay: Growth inhibition of human K562 cells at 10 uM after 48 hrs by SRB assay; conditions: K562, 48 h, read-out: GI; outline: as §1
# [7] = Growth inhibition of human UO31 cells at 10 uM after 48 hrs by SRB assay; conditions: UO-31, 48 h, read-out: GI; outline: as §1
# SN12C = assay: Growth inhibition of human SN12C cells at 10 uM after 48 hrs by SRB assay; conditions: read-out: GI; outline: as §1
# NCI-H322M = assay: Growth inhibition of human NCI-H322M cells at 10 uM after 48 hrs by SRB assay; conditions: read-out: GI; outline: as §1
# SK-OV-3 = assay: Growth inhibition of human SKOV3 cells at 10 uM after 48 hrs by SRB assay; conditions: SK-OV-3, 48 h, read-out: GI; outline: as §1
# MDA-MB-231 = assay: Growth inhibition of human MDA-MB-231 cells at 10 uM after 48 hrs by SRB assay; conditions: MDA-MB-231, 48 h, read-out: GI; outline: as §1
# SK-MEL-5 = assay: Growth inhibition of human SK-MEL-5 cells at 10 uM after 48 hrs by SRB assay; conditions: SK-MEL-5, 48 h, read-out: GI; outline: as §1
# CCRF-CEM = assay: Growth inhibition of human CCRF-CEM cells at 10 uM after 48 hrs by SRB assay; conditions: read-out: GI
# Outline: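 NCI primary one-dose screen. A single concentration of 10^-5 M was added to the cell culture, followed by 48 h incubation and an SRB protein-dye endpoint read spectrophotometrically. Results are growth percentage relative to untreated control cells, reported as % growth inhibition.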
SMILES,inhibition of growth at 10 µM [1],inhibition of growth at 10 µM (IGROV-1),inhibition of growth at 10 µM (SR),inhibition of growth at 10 µM [2],inhibition of growth at 10 µM (HL-60(TB)),inhibition of growth at 10 µM [3],inhibition of growth at 10 µM [4],inhibition of growth at 10 µM (SW-620),inhibition of growth at 10 µM [5],inhibition of growth at 10 µM [6],inhibition of growth at 10 µM (SF-268),inhibition of growth at 10 µM (TK-10),inhibition of growth at 10 µM (K562),inhibition of growth at 10 µM [7],inhibition of growth at 10 µM (SN12C),inhibition of growth at 10 µM (NCI-H322M),inhibition of growth at 10 µM (SK-OV-3),inhibition of growth at 10 µM (MDA-MB-231),inhibition of growth at 10 µM (SK-MEL-5),inhibition of growth at 10 µM (CCRF-CEM),also measured
Cc1ccc(C(=O)Nc2ccc(Cl)cc2C(=O)NCc2ccccc2)cc1,20%,16%,63%,13%,49%,43%,16%,42%,< 10%,21%,< 10%,< 10%,70%,24%,< 10%,< 10%,< 10%,< 10%,22%,27%,inhibition of growth at 10 µM (T47D): < 10%
Cc1ccc(C(=O)Nc2ccc(Cl)cc2C(=O)Nc2ccccc2)cc1,< 10%,< 10%,–,< 10%,–,11%,29%,< 10%,< 10%,< 10%,< 10%,< 10%,–,< 10%,< 10%,< 10%,12%,16%,13%,–,inhibition of growth at 10 µM (T47D): 20%
Cc1ccc(-c2nc3ccc(Cl)cc3c(=O)n2NC(=O)CNN)cc1,34%,41%,13%,11%,12%,16%,54%,28%,–,40%,28%,61%,11%,25%,33%,29%,84%,62%,11%,< 10%,inhibition of growth at 10 µM (T47D): 52%
Cc1ccc(-c2nc3ccc(Cl)cc3c3nnnn23)cc1,11%,< 10%,< 10%,< 10%,< 10%,< 10%,18%,17%,< 10%,< 10%,< 10%,< 10%,11%,24%,16%,< 10%,12%,27%,< 10%,< 10%,inhibition of growth at 10 µM (T47D): 23%
Cc1ccc(-c2nc3ccc(Cl)cc3c3nnc(S)n23)cc1,11%,< 10%,< 10%,< 10%,< 10%,< 10%,< 10%,< 10%,< 10%,< 10%,< 10%,19%,11%,< 10%,< 10%,< 10%,< 10%,16%,12%,12%,inhibition of growth at 10 µM (T47D): < 10%
Cc1ccc(-c2nc3ccc(Cl)cc3c(=O)n2NC(=O)CN)cc1,22%,< 10%,< 10%,< 10%,< 10%,–,15%,< 10%,< 10%,< 10%,< 10%,< 10%,< 10%,11%,< 10%,< 10%,< 10%,< 10%,< 10%,14%,–
Cc1ccc(C(=O)Nc2ccc(Cl)cc2C(=O)Nc2ccccn2)cc1,12%,14%,< 10%,< 10%,16%,14%,22%,< 10%,< 10%,< 10%,13%,< 10%,35%,13%,< 10%,< 10%,< 10%,< 10%,39%,29%,inhibition of growth at 10 µM (T47D): 20%
Cc1ccc(C2=Nc3ccc(Cl)cc3C3=NNCC(=O)NN23)cc1,12%,< 10%,< 10%,< 10%,< 10%,< 10%,< 10%,< 10%,< 10%,< 10%,< 10%,< 10%,< 10%,18%,< 10%,< 10%,< 10%,11%,< 10%,< 10%,–

# — ChEMBL document CHEMBL3259728, “Design, synthesis and biological evaluation of some novel substituted quinazolines as antitumor agents” (2014)
